From ChEMBL document CHEMBL3045897, “Bioactivity of compounds from Acmella oleracea against Tuta absoluta (Meyrick) (Lepidoptera: Gelechiidae) and selectivity to two non-target species” (Pest Manag Sci, 2012)

How the values were obtained:
[1] = tested on: Tuta absoluta; assay: Contact toxicity against second-instar larvae of Tuta absoluta assessed as mortality after 24 hr; type: functional
How it was run: (§1)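 Topical application of 0.5 µL test solution in acetone per insect; controls got 0.5 µL acetone alone. Insects were held singly with food in small petri dishes at 25 ± 0.5 °C, 75±5% RH and a 12 h photoperiod. Mortality (dead or motionless insects) was scored at 24 h.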

[2] = Contact toxicity against adult Solenopsis saevissima assessed as mortality at contact LD80 for second-instar larvae of Tuta absoluta measured after 24 hr; type: organism-based; conditions: in vivo, topical or ocular
[3] = Contact toxicity against adult Tetragonisca angustula assessed as mortality at contact LD80 for second-instar larvae of Tuta absoluta measured after 24 hr; type: organism-based; conditions: in vivo, topical or ocular
[4] = Selectivity ratio of LD50 for adult Solenopsis saevissima to LD50 for second-instar larvae of Tuta absoluta
How it was run: (§2)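 Test solutions in acetone were applied topically at 0.5 µL per insect, with acetone alone as control. Insects were then held individually in petri dishes with food at 25 ± 0.5 °C, 75±5% RH and a 12 h photoperiod. Mortality (dead or motionless) was scored at 24 h. LD50 values came from probit analysis of dose–mortality data for each species, and SLR50 was computed from these LD50 values.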

[5] = tested on: Solenopsis saevissima; assay: Contact toxicity against adult Solenopsis saevissima assessed as mortality after 24 hr; type: organism-based; conditions: in vivo, topical_or_ocular; how it was run: as §1
[6] = Selectivity ratio of LD50 for adult Tetragonisca angustula to LD50 for second-instar larvae of Tuta absoluta; how it was run: as §2
[7] = tested on: Tetragonisca angustula; assay: Contact toxicity against adult Tetragonisca angustula assessed as mortality after 24 hr; type: organism-based; conditions: in vivo, topical_or_ocular; how it was run: as §1
[8] = tested on: Tuta absoluta; assay: Ratio of permethrin LD50 to compound LD50 for second-instar larvae of Tuta absoluta assessed as mortality after 24 hr; type: functional

Row | Structure (SMILES) | LD50 [1] [µg/mg] | LD80 [1] [µg/mg] | mortality at 24 h [2] [%] | mortality at 24 h [3] [%] | Ratio [4] | LD50 [5] [µg/mg] | LD80 [5] [µg/mg] | Ratio [6] | LD50 [7] [µg/mg] | LD80 [7] [µg/mg] | Ratio [8]
1 | C#CC#CCCCC/C=C/C(=O)NC[C@H](C)CC | 0.81 | 1.76 | 55 | 59 | 1.64 | 1.33 | 4.4 | 1.35 | 1.1 | 2.26 | 
2 | C#CC#CCCCC/C=C/C(=O)NCC(C)C |  |  |  |  |  |  | 2.22 |  |  | 2.02 | 
3 | CC1(C)C(C=C(Cl)Cl)C1C(=O)OCc1cccc(Oc2ccccc2)c1 (stereo not drawn) [PERMETHRIN] | 0.71 | 2.57 | 100 | 100 | 0.00042 | 0.046 | 1.458 | 0.065 | 0.0003 | 0.002 | 
4 | C/C=C/C=C\CC/C=C/C(=O)NCC(C)C [Spilanthol] | 0.13 | 0.56 | 68 | 58 | 1.38 | 0.18 | 1.12 | 2.69 | 0.35 | 0.81 | 5
